In ChEMBL document CHEMBL1152507, “An extended study of dimeric phenyl tropanes” (Bioorg Med Chem, 2009):

Tests used:
Homo sapiens [1] = organism: Homo sapiens; assay: Selectivity ratio of Ki for human SERT to Ki for human DAT
[2] = biological target: Sodium-dependent noradrenaline transporter (Homo sapiens, UniProt P23975); assay: Displacement of [125I]methyl 3-(4-iodophenyl)-8-methyl-8-aza-bicyclo[3.2.1]octane-2-carboxylate from human recombinant NET expressed in african green monkey COS1 cells by liquid scintillation counting; format: cell-based, COS-1
How it was run: (§1)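 Membranes from COS-1 cells stably expressing cloned human transporter; cells scraped, homogenized in ice-cold 150 mM NaCl/50 mM Tris/20 mM EDTA, pelleted at 12,000g, resuspended in PBSCM, stored at -80 °C. Filtered on PEI-presoaked GF/B filters, washed thrice with ice-cold water.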

[3] = biological target: Sodium-dependent serotonin transporter (Homo sapiens, UniProt P31645); assay: Displacement of [125I]methyl 3-(4-iodophenyl)-8-methyl-8-aza-bicyclo[3.2.1]octane-2-carboxylate from human recombinant SERT expressed in african green monkey COS1 cells by liquid scintillation counting; format: cell-based, COS-1; how it was run: as §1
[4] = biological target: Sodium-dependent dopamine transporter (Homo sapiens, UniProt Q01959); assay: Displacement of [125I]methyl 3-(4-iodophenyl)-8-methyl-8-aza-bicyclo[3.2.1]octane-2-carboxylate from human recombinant DAT expressed in african green monkey COS1 cells by liquid scintillation counting; format: cell-based, COS-1
How it was run: as §1, with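 “°C. 5 µg protein/well incubated with test drug and 0.1–0.25 nM 125I-radioligand for 1 h at 20 °C.” for “°C.”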

Homo sapiens [5] = organism: Homo sapiens; assay: Selectivity ratio of Ki for human NET to Ki for human DAT

Chain of Sodium-dependent serotonin transporter (P31645 whole entry): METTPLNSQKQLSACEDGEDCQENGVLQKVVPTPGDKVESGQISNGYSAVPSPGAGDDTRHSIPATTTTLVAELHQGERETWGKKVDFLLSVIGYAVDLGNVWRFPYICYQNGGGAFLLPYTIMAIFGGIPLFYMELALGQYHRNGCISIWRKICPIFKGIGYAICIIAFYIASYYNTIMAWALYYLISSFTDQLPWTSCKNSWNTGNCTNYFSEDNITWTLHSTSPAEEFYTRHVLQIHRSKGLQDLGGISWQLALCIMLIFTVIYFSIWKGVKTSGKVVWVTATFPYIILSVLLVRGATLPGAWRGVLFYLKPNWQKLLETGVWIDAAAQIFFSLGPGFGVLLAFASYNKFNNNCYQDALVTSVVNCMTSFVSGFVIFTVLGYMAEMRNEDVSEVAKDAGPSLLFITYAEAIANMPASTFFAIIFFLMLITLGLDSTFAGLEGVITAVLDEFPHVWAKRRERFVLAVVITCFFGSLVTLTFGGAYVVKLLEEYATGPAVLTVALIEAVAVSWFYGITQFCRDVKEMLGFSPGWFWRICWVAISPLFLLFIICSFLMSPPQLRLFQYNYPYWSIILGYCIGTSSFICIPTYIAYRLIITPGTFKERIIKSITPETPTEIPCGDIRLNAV
Chain of Sodium-dependent noradrenaline transporter (P23975 whole entry): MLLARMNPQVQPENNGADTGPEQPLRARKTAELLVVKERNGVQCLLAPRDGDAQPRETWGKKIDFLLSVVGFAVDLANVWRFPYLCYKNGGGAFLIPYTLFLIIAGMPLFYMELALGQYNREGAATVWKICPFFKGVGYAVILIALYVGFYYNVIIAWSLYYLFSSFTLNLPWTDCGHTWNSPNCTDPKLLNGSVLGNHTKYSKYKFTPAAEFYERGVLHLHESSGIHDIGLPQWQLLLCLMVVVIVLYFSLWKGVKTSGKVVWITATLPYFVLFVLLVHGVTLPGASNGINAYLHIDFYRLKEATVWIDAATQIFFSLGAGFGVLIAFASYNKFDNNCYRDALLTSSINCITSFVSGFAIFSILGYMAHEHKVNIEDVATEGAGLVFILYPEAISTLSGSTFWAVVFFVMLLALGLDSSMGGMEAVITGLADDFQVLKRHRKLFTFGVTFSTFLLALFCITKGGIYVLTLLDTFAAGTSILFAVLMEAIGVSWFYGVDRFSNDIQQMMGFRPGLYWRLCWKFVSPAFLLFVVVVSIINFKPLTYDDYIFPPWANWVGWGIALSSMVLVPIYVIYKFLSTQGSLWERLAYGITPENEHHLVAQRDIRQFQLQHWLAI
Chain of Sodium-dependent dopamine transporter (Q01959 whole entry): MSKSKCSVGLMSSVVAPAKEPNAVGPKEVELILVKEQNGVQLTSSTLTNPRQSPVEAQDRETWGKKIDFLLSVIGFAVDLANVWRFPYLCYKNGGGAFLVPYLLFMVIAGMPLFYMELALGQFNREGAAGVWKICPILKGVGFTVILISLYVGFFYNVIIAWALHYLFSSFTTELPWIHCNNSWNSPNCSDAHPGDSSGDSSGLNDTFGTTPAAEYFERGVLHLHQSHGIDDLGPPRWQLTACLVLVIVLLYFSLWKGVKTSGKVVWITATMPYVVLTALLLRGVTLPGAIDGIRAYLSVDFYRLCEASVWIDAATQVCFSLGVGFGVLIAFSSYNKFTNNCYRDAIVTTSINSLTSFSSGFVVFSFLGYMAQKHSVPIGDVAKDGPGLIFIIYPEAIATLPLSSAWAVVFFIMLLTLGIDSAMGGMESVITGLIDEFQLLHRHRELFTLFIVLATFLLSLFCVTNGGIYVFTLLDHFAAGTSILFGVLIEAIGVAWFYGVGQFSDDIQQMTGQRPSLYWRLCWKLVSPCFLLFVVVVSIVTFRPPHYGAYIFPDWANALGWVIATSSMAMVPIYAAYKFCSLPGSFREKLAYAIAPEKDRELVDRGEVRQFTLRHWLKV

Row | SMILES | Ratio Ki (Homo sapiens [1]) | Ki [2] | Ki [3] | Ki [4] | Ratio Ki (Homo sapiens [5])
1 | COC(=O)[C@@H]1C2CCC(C[C@@H]1c1ccc(I)cc1)N2C (stereo partly specified) | 1.1 | 0.019 µM | 0.0042 µM | 0.0039 µM | 4.9
2 | CN1C2CCC1[C@@H](C(=O)NCCCCCCCCCCNC(=O)[C@H]1C3CCC(C[C@@H]1c1ccc(-c4ccsc4)cc1)N3C)[C@@H](c1ccc(-c3ccsc3)cc1)C2 | 0.72 | 1.5 µM | 0.25 µM | 0.35 µM | 4.4
3 | CN1C2CCC1[C@@H](C(=O)NCc1ccc(CNC(=O)[C@H]3C4CCC(C[C@@H]3c3ccc(-c5ccsc5)cc3)N4C)cc1)[C@@H](c1ccc(-c3ccsc3)cc1)C2 | 1.7 | 0.62 µM | 0.16 µM | 0.093 µM | 6.7
4 | CN1C2CCC1[C@@H](C(=O)NCc1ccc(CCNC(=O)[C@H]3C4CCC(C[C@@H]3c3ccc(-c5ccsc5)cc3)N4C)cc1)[C@@H](c1ccc(-c3ccsc3)cc1)C2 (stereo partly specified) | 0.38 | 1.3 µM | 0.062 µM | 0.16 µM | 8.2
5 | CN1C2CCC1[C@@H](C(=O)NCCCCCCCCNC(=O)[C@H]1C3CCC(C[C@@H]1c1ccc(-c4ccsc4)cc1)N3C)[C@@H](c1ccc(-c3ccsc3)cc1)C2 | 0.68 | 1.7 µM | 0.47 µM | 0.69 µM | 2.4
6 | CN1C2CCC1[C@@H](C(=O)OCc1cn(CCCCCCCOC(=O)[C@H]3C4CCC(C[C@@H]3c3ccc(Cl)cc3)N4C)nn1)[C@@H](c1ccc(Cl)cc1)C2 (stereo partly specified) | 0.89 | 0.02 µM | 0.0035 µM | 0.0039 µM | 5.1
7 | CN1C2CCC1[C@@H](C(=O)Nc1ccc(CCNC(=O)[C@H]3C4CCC(C[C@@H]3c3ccc(Cl)cc3)N4C)cc1)[C@@H](c1ccc(Cl)cc1)C2 (stereo partly specified) | 390 | 0.18 µM | 2.6 µM | 0.0066 µM | 27
8 | CN1C2CCC1[C@@H](C(=O)NCc1cccc(CNC(=O)[C@H]3C4CCC(C[C@@H]3c3ccc(-c5ccsc5)cc3)N4C)c1)[C@@H](c1ccc(-c3ccsc3)cc1)C2 | 3.7 | 1.2 µM | 0.86 µM | 0.23 µM | 5.1
9 | COC(=O)[C@@H]1C2CCC(C[C@@H]1c1ccc(Cl)cc1)N2C (stereo partly specified) |  |  |  | 0.0027 µM | 
10 | CN1C2CCC1[C@@H](C(=O)Nc1ccc(NC(=O)[C@H]3C4CCC(C[C@@H]3c3ccc(-c5ccsc5)cc3)N4C)cc1)[C@@H](c1ccc(-c3ccsc3)cc1)C2 | 1.3 | 1.9 µM | 0.27 µM | 0.21 µM | 9.4
11 | CN1C2CCC1[C@@H](C(=O)Nc1ccc(NC(=O)[C@H]3C4CCC(C[C@@H]3c3ccc(Cl)cc3)N4C)cc1)[C@@H](c1ccc(Cl)cc1)C2 | 4.6 | 5.4 µM | 3.2 µM | 0.69 µM | 7.8
12 | CN1C2CCC1[C@@H](C(=O)OCc1cn(CCOC(=O)[C@H]3C4CCC(C[C@@H]3c3ccc(Cl)cc3)N4C)nn1)[C@@H](c1ccc(Cl)cc1)C2 (stereo partly specified) | 1.6 | 0.12 µM | 0.027 µM | 0.016 µM | 7.3
13 | CN1C2CCC1[C@@H](C(=O)OCc1cn(CCCCCCOC(=O)[C@H]3C4CCC(C[C@@H]3c3ccc(Cl)cc3)N4C)nn1)[C@@H](c1ccc(Cl)cc1)C2 (stereo partly specified) | 0.86 | 0.0085 µM | 0.00086 µM | 0.001 µM | 8.5
14 | CN1C2CCC1[C@@H](C(=O)NCCCCCCNC(=O)[C@H]1C3CCC(C[C@@H]1c1ccc(-c4ccsc4)cc1)N3C)[C@@H](c1ccc(-c3ccsc3)cc1)C2 | 4 | 2.2 µM | 2.1 µM | 0.54 µM | 4
15 | CN1C2CCC1[C@@H](C(=O)Nc1ccc(CCNC(=O)[C@H]3C4CCC(C[C@@H]3c3ccc(-c5ccsc5)cc3)N4C)cc1)[C@@H](c1ccc(-c3ccsc3)cc1)C2 (stereo partly specified) | 0.48 | 3.3 µM | 0.34 µM | 0.71 µM | 4.6
16 | CN1C2CCC1[C@@H](C(=O)OCCCCCn1ccnn1)[C@@H](c1ccc(Cl)cc1)C2 (stereo partly specified) | 3.6 | 0.38 µM | 0.02 µM | 0.0055 µM | 69
17 | CN1C2CCC1[C@@H](C(=O)NCc1ccc(CCNC(=O)[C@H]3C4CCC(C[C@@H]3c3ccc(Cl)cc3)N4C)cc1)[C@@H](c1ccc(Cl)cc1)C2 (stereo partly specified) | 3.3 | 0.1 µM | 0.065 µM | 0.02 µM | 5.2
18 | CN1C2CCC1[C@@H](C(=O)Nc1ccc(CNC(=O)[C@H]3C4CCC(C[C@@H]3c3ccc(-c5ccsc5)cc3)N4C)cc1)[C@@H](c1ccc(-c3ccsc3)cc1)C2 (stereo partly specified) | 0.92 | 2.7 µM | 0.73 µM | 0.8 µM | 3.4
19 | CN1C2CCC1[C@@H](C(=O)NCCC1CCN(C(=O)[C@H]3C4CCC(C[C@@H]3c3ccc(Cl)cc3)N4C)CC1)[C@@H](c1ccc(Cl)cc1)C2 (stereo partly specified) | 14 | 0.44 µM | 2.5 µM | 0.18 µM | 2.5
20 | CN1C2CCC1[C@@H](C(=O)N[C@H]1CC[C@H](NC(=O)[C@H]3C4CCC(C[C@@H]3c3ccc(-c5ccsc5)cc3)N4C)CC1)[C@@H](c1ccc(-c3ccsc3)cc1)C2 | 0.62 | 5 µM | 0.81 µM | 1.3 µM | 3.8
21 | CN1C2CCC1[C@@H](C(=O)Nc1ccc(CNC(=O)[C@H]3C4CCC(C[C@@H]3c3ccc(Cl)cc3)N4C)cc1)[C@@H](c1ccc(Cl)cc1)C2 (stereo partly specified) | 74 | 0.81 µM | 1.5 µM | 0.021 µM | 39
22 | CN1C2CCC1[C@@H](C(=O)N[C@H]1CC[C@H](NC(=O)[C@H]3C4CCC(C[C@@H]3c3ccc(Cl)cc3)N4C)CC1)[C@@H](c1ccc(Cl)cc1)C2 | 4.6 | 4.9 µM | 4 µM | 0.89 µM | 5.5
23 | COC(=O)[C@@H]1C2CCC(C[C@@H]1c1ccc(-c3ccsc3)cc1)N2C (stereo partly specified) | 0.24 | 0.026 µM | 0.00058 µM | 0.0025 µM | 10
